Results taken from PubChem BioAssay AID540324 (Johns Hopkins Ion Channel Center, 2011).
Unmarked numbers belong to inactive results.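 The calls were made as follows: active = maximum inhibition above 30% at any tested concentration, with a dose response curve fitted; inactive = no inhibition at any dose or no dose response curve.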

Test: parental HEK293 potassium flux blockers – cell-based, FluxOR thallium flux, concentration-response, set 2, counter-screen for KCNK9 inhibitor project, SAR follow-up (AID 540324)
Details: FluxOR fluorescence ratio; series mostly up to 30 µM; flux ratio, lower = inhibition: at the top concentration
Procedure, shortened: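 test system = parental HEK293 cells lacking KCNK9 expression | doses = Ten-concentration dilution series per compound | incubation = dye loading 90 min at room temperature in dark, compound exposure 20 min | measured by = fluorescence of thallium-sensitive FluxOR dye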
For `Cc1cccc(C(=O)Nc2cccc(NC(=O)c3ccc(N(C)C)cc3)c2)c1`, the “flux ratio, lower = inhibition” value was 0.208.
In the case of `Cc1cccc(C(=O)Nc2cccc(NC(=O)c3ccncc3)c2)c1`, the “flux ratio, lower = inhibition” value is reported as 0.182.
For `CCOc1ccccc1NC(=O)c1cccc(C(=O)NC2CCCC2)c1`, the “flux ratio, lower = inhibition” value was 0.197.
With `O=C(Nc1cccc(NC(=O)c2ccccc2)c1)c1ccccc1` the “flux ratio, lower = inhibition” value was 0.194.
With `Cc1cccc(C(=O)Nc2cccc(NC(=O)c3ccc(C(C)(C)C)cc3)c2)c1` the “flux ratio, lower = inhibition” value was 0.188.
With `Cc1cccc(C(=O)Nc2cccc(NC(=O)c3ccccc3C)c2)c1` the “flux ratio, lower = inhibition” value was 0.158.
In the case of `CC(C1CC2CCC1C2)n1c(-c2ccccc2Cl)n[nH]c1=S` (stereo not given), the “flux ratio, lower = inhibition” value is reported as 0.205.
With `Cc1cccc(-c2n[nH]c(=S)n2C(C)C2CC3CCC2C3)c1` (stereo not given) the “flux ratio, lower = inhibition” value was 0.534.
In the case of `Cc1cccc(C(=O)Nc2cccc(NC(=O)c3ccco3)c2)c1`, the “flux ratio, lower = inhibition” value is reported as 0.164.
For `CC(C1CC2CCC1C2)n1c(-c2ccccc2)n[nH]c1=S` (stereo not given), the “flux ratio, lower = inhibition” value was 0.379.
With `CCOc1ccccc1NC(=O)c1cccc(NC(=O)c2ccccc2)c1` the “flux ratio, lower = inhibition” value was 0.157.
With `CCOc1ccccc1NC(=O)c1cccc(NC(=O)c2ccccc2C(F)(F)F)c1` the “flux ratio, lower = inhibition” value was 0.17.
For `CCOc1ccccc1NC(=O)c1cccc(NC(=O)C2CCOC2)c1` (stereo not given), the “flux ratio, lower = inhibition” value was 0.19.
For `CCOc1ccccc1NC(=O)c1cccc(NC(=O)c2cccc(C)c2)c1`, the “flux ratio, lower = inhibition” value was 0.153.
For `Cc1cccc(C(=O)Nc2cccc(NC(=O)c3cccc(C)c3)c2)c1`, the “flux ratio, lower = inhibition” value was 0.152.
In the case of `CC(C1CC2CCC1C2)n1c(-c2ccco2)n[nH]c1=S` (stereo not given), the “flux ratio, lower = inhibition” value is reported as 0.27.
For `O=C(Nc1cccc(NC(=O)c2ccncc2)c1)c1ccccc1`, the “flux ratio, lower = inhibition” value was 0.192.
For `CCOc1ccccc1NC(=O)c1cccc(NC(=O)C2CCCCC2)c1`, the “flux ratio, lower = inhibition” value was 0.149.
With `CCOc1ccc(NC(=O)c2cccc(NC(=O)C3CCCC3)c2)cc1` the “flux ratio, lower = inhibition” value was 0.2.
With `O=C(Nc1cccc(NC(=O)c2ccccc2C(F)(F)F)c1)c1ccccc1` the “flux ratio, lower = inhibition” value was 0.163.
With `CCOc1ccccc1NC(=O)c1cccc(NC(=O)c2ccc(OC)cc2)c1` the “flux ratio, lower = inhibition” value was 0.191.
With `O=C(Nc1cccc(NC(=O)c2cccs2)c1)c1ccccc1` the “flux ratio, lower = inhibition” value was 0.153.
For `Cc1ccc(C(=O)Nc2cccc(NC(=O)c3ccccc3)c2)cc1`, the “flux ratio, lower = inhibition” value was 0.192.
In the case of `CCOc1ccccc1NC(=O)c1cccc(NC(=O)CC2CCCC2)c1`, the “flux ratio, lower = inhibition” value is reported as 0.132.
In the case of `CC(c1ccco1)n1c(-c2ccoc2)n[nH]c1=S` (stereo not given), the “flux ratio, lower = inhibition” value is reported as 0.214.
For `COc1ccccc1C(=O)Nc1cccc(NC(=O)c2ccccc2C)c1`, the “flux ratio, lower = inhibition” value was 0.148.
In the case of `CCOc1ccccc1NC(=O)c1cccc(NC(=O)C2CC2)c1`, the “flux ratio, lower = inhibition” value is reported as 0.168.
For `CCOc1ccccc1NC(=O)c1cccc(NC(=O)c2ccccc2C)c1`, the “flux ratio, lower = inhibition” value was 0.124.
With `CCOc1ccccc1NC(=O)c1cccc(NC(=O)c2cccc(OC)c2)c1` the “flux ratio, lower = inhibition” value was 0.162.
With `CC(C1CC2CCC1C2)n1c(-c2cccc(Cl)c2)n[nH]c1=S` (stereo not given) the “flux ratio, lower = inhibition” value was 0.406.
In the case of `CCOc1ccccc1C(=O)Nc1cccc(NC(=O)c2cccc(C)c2)c1`, the “flux ratio, lower = inhibition” value is reported as 0.15.
For `CCOc1ccccc1NC(=O)c1cccc(NC(=O)c2cccc(C(F)(F)F)c2)c1`, the “flux ratio, lower = inhibition” value was 0.161.
In the case of `Cc1cccc(S(=O)(=O)Nc2cccc(NC(=O)c3ccccc3)c2)c1`, the “flux ratio, lower = inhibition” value is reported as 0.165.
For `CCOc1ccccc1NC(=O)c1cccc(NC(=O)CC2CCCCC2)c1`, the “flux ratio, lower = inhibition” value was 0.151.
For `Cc1cccc(C(=O)Nc2cccc(NC(=O)c3ccccc3C(F)(F)F)c2)c1`, the “flux ratio, lower = inhibition” value was 0.183.
